The record followed here is ChEMBL document CHEMBL1208758, “GPR109a agonists. Part 2: pyrazole-acids as agonists of the human orphan G-protein coupled receptor GPR109a” (Bioorg Med Chem Lett, 2010).

A short description of data set [1]: Plasma clearance in C57BL/6 mouse at 2 mg/kg, po and 1 mg/kg, iv. It is filed as ADME, organism-based. The method in brief: (§1)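 Pharmacokinetics in C57BL/6 mice: single dose 1 mg/kg iv or 2 mg/kg po.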
A short description of data set [2]: Oral bioavailability in C57BL/6 mouse at 2 mg/kg. It is filed as ADME, organism-based. Conditions: in vivo. The method, boiled down: as §1
Data set [3] can be described thus: Volume of distribution at steady state in C57BL/6 mouse at 2 mg/kg, po and 1 mg/kg, iv. Format: ADME, organism-based. The settings on record: in vivo, read-out: Vdss. The method in brief: as §1
The test system of another data set is Mus musculus. The experiment in a line: Reduction in plasma free fatty acid level in C57BL/6 mouse at 10 mg/kg, ip after 15 mins. Format: functional. The arrangement: scale not given: the % may be the effect or the level left. The settings on record: route intraperitoneal. The method, boiled down: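 Male C57BL/6 mice, six per group, single 10 mpk ip dose; plasma free fatty acids measured 15 min after dosing and reported as percent reduction. Niacin given at 100 mpk ip as comparator.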

A short description of data set [4]: Half life in C57BL/6 mouse at 2 mg/kg, po and 1 mg/kg, iv. Format: ADME, organism-based. Conditions: in vivo. The method, boiled down: as §1

`O=C(O)c1n[nH]c2c1CC(c1cc(F)cc(F)c1F)C2` (centres undefined): the clearance in data set [1] is 24 mL/min/kg. Also, in data set [2], the bioavailability worked out at 53%. In data set [3], the Vd stood at 9.3 L/kg.

As for `Cn1nccc1C1Cc2[nH]nc(C(=O)O)c2C1` (centres undefined), in data set [1], the clearance came out at 86 mL/min/kg. This compound also came in with a bioavailability in data set [2] of 27%. In data set [3], the Vd was found to be 4.2 L/kg. In the data set on Mus musculus, this compound showed an Activity of 41%. In data set [4], the half-life was 2.3 h.

Regarding `Fc1cc(F)c(F)c(C2Cc3[nH]nc(-c4nnn[nH]4)c3C2)c1` (centres undefined), the Activity in the data set on Mus musculus was determined as 21%.
